Screening results from PubChem BioAssay.
Most compounds without a hit are left out; they make up all but 3.1% or so of the library.
GPR7 antag = human neuropeptides B/W receptor 1 antagonism. P48145. GPR7-expressing cells, fluorescence antagonist assay. inhibition, % at 4.4 µM. 1.1% of 290,000 active. AID 1861; in the data active means inhibition above about 16%, passing the limit was not always enough;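 further: cells stimulated with the agonist NPW; 0% = agonist with vehicle and 100% = vehicle without agonist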
GalR3 antag = human GalR3 antagonism. 0.44% of 360,000 active. AID 651719. inhibition, % at 3 µM. HEK293 GalR3-CNG cAMP membrane potential fluorescence; galR3 body fused to GalR1 C-terminus;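 active means inhibition above the screen-wide average plus 3 SD, cut at about 13% in these data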;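 further: forskolin and galanin both at EC90 stimulate the cells; cAMP rise reported by CNG channel membrane potential dye signal; 0% = forskolin plus galanin with DMSO and 100% = forskolin alone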
Target sequence (O60755 1-299 limits assumed): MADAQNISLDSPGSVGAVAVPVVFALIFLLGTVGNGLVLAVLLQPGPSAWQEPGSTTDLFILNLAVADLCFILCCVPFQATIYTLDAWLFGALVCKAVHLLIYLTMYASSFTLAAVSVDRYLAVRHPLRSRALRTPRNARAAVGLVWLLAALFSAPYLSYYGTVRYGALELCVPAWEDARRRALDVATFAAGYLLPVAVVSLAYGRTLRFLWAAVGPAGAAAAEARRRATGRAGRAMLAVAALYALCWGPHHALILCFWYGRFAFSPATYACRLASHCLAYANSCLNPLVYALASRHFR
OX1R antag-1 = human HCRTR1 antagonism; O43613; CHO/OX1R cells, Fluo-8 calcium fluorescence, orexin A; inhibition, % at 5 µM; 0.43% of 330,000 active;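 active means inhibition above its plate's threshold, mean inhibition of all tested compounds on the plate plus 3 SD, cut at about 37% in these data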;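 further: 0% = orexin A challenge wells and 100% = SB-334867-A antagonist wells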
CHO parental Ca = signal in parental CHO cells, OX1R antagonist counter-screen; inhibition, % at 5.6 µM; 0.63% of 330,000 active; parental CHO-K1, ATP-induced calcium, Fluo-8 fluorescence;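 active means inhibition above that plate's mean sample inhibition plus 3 SD, cut at about 26% in these data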;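 further: 0% = ATP-challenged DMSO wells and 100% = DMSO wells without ATP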
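Material: parental CHO cells / Compound: single nominal dose of 5.6 µM per compound / Signal: Fluo-8 fluorescence / Replicates: singlicate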
OX1R antag-2 = blocks the human orexin 1 receptor; O43613; 1.8% of 330,000 active; inhibition, % at 6.6 µM; OX1R-expressing cells, FRET antagonist read-out; in the data active means inhibition mostly above about 38%, no sharp cut-off; inactive means mostly below about 40%;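 further: 0% = agonist challenge alone and 100% = reference antagonist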
GalR3 conf = GalR3 (human) antagonism, confirmation; shares compounds with GalR3 antag; HEK293 GalR3 CNG cAMP biosensor, membrane potential fluorescence; galR3 fused to GalR1 carboxy tail; challenged with forskolin and galanin at EC90; inhibition, % at 3 µM; 59% of 1,600 active; AID 652245;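 active means inhibition above the primary screen's cutoff, the mean inhibition of all screened compounds plus 3 SD, cut at about 13% in these data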;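 further: 0% = forskolin plus galanin and 100% = forskolin alone with DMSO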
CNG parental = acts as nonspecific agonist in parental HEK-CNG cells. activation, % at 3 µM. HEK293-CNG parental cells, cAMP membrane potential fluorescence; normalised: DMSO wells 0%, forskolin wells 100%. 10% of 1,600 active. AID 652268. shares compounds with GalR3 antag; in the data active means activation above about 1.3%
Numbers without * were called inactive; x = no result given.

SMILES	GPR7 antag	GalR3 antag	OX1R antag-1	CHO parental Ca	OX1R antag-2	GalR3 conf	CNG parental
O=C(NCCc1ccc(Cl)cc1)c1ccc2nc(N3CCOCC3)sc2c1	10.3	16.2*	-17.7	-5.5	18.1	19.0*	-0.4
Cc1cc(CNC(=O)c2cccc([N+](=O)[O-])c2C)c2ccccc2n1	19.3	32.7*	0.5	17.6	18.8	53.5*	0.2
COC(=O)c1cc2c(c3c4ccccc4n(S(=O)(=O)c4ccccc4)c13)C(=O)N(Cc1ccco1)C2	x	-6.8	x	x	x	x	x
Cc1ccc(NC(=S)N/N=C/c2ccc(Cl)c([N+](=O)[O-])c2)cc1	-5.3	-2.7	3.0	-8.7	-4.2	x	x
O=S(=O)(c1cccs1)N1CCCc2nc(-c3ccc(F)cc3)ccc21	x	-7.1	x	x	x	x	x
COc1cccc(N2CCN(c3ncnc4c3[nH]c3ccc(F)cc34)CC2C)c1 (stereo not drawn)	84.4*	36.6*	98.6*	95.8*	86.0*	78.9*	0.7
CCCC(=O)Nc1nnc(-c2ccc3c(c2)OCCO3)o1	-15.0	13.7*	-13.6	-22.1	-3.2	8.1	0.4
COc1ccc(CN2C(=O)C(CC(=O)NC3CCCCC3)CC(C(=O)N(C(C)C)C(C)C)=C2C)cc1 (stereo not drawn)	x	-6.0	x	x	x	x	x
COC(OC)c1ccnc(-c2ccc(OC(=O)c3cccs3)cc2)n1	-8.8	16.9*	-28.6	-0.2	16.8	5.4	-0.3
Cc1nc2ccccc2cc1OCc1ccc(Cl)cc1	13.7	93.7*	0.4	50.0*	40.9*	94.4*	1.1
COc1ccc(C(=O)N[C@H](C(=O)OCCCOC(=O)[C@@H](NC(=O)c2ccc(OC)cc2)C(C)C)C(C)C)cc1	x	1.1	x	x	x	x	x
Cc1nnsc1C(=O)NC1CCCc2c1cnn2-c1ccccc1F (stereo not drawn)	-4.7	2.8	-1.8	5.9	14.7	x	x
CC1(C(=O)NS(=O)(=O)c2ccc(Br)cc2)CCN1C(=O)CCC1CCCC1 (stereo not drawn)	x	-4.9	x	x	x	x	x
COC(=O)C1=C(C)N(C)C(=NCc2cccc(C(F)(F)F)c2)NC1c1cccc(Cl)c1 (stereo not drawn)	x	-8.8	x	x	x	x	x
O=C(CSc1nnc(-c2n[nH]c3ccccc23)n1-c1ccccc1)Nc1cccc(Cl)c1	-3.2	21.0*	-13.0	-16.8	16.1	13.6*	-1.3
c1ccc(N2CCN(c3nc4ccccc4n4cnnc34)CC2)cc1	-14.9	2.6	-33.7	-14.8	17.3	x	x
CCc1c(C2CC2)ncn1Cc1cccc(-c2ccccc2)c1	x	-6.8	x	x	x	x	x
CCCC(=O)OC[C@H]1CN(C2CCCC2)S(=O)(=O)c2c(Oc3ccc(F)cc3OC)cccc2O1	x	-6.0	x	x	x	x	x
CC(C)CCN1C(Nc2ccccc2)=NC[C@@H]1Cc1ccccc1	19.1	-11.8	-13.5	-22.2	22.2	x	x
CCCOc1ccc(Cn2c(=O)oc3ccc(C)cc32)cc1OC	6.7	14.0*	-30.1	-11.2	8.1	-0.4	0.1
COc1ccc(OCC(O)CNC(=O)c2ccc(OC)cc2)cc1 (stereo not drawn)	-7.1	14.4*	-15.0	-10.3	12.8	3.5	-0.3
COCCN1C(=O)c2ccccc2C1c1nnnn1Cc1ccccc1 (stereo not drawn)	x	-4.7	x	x	x	x	x
COc1ccccc1N(C)S(=O)(=O)c1ccc(C(=O)NCc2ccccc2CN2CCCC2)cc1	x	-2.7	x	x	x	x	x
COc1ccc(NC(=O)Nc2cccc(OC)c2)cc1	2.7	-3.5	-9.7	5.5	-0.4	x	x
C#CCNC(=O)C[C@H]1C[C@@]2(C(=O)OC)C(=C[C@H](COCc3ccccc3)O[C@@H]2C)N(Cc2ccc3c(c2)OCO3)C1=O	x	-7.5	x	x	x	x	x
CC(=O)Nc1ccc(NC(=O)C2CCC(CNS(=O)(=O)c3cccc4nsnc34)CC2)cc1 (stereo not drawn)	-18.0	-8.0	-7.2	11.7	44.1	x	x
CCOC(=O)c1cc(-c2ccc(C#N)cc2)nc2c1c(C)nn2CCC#N	4.9	21.7*	-9.8	-6.0	6.3	1.9	1.7*
